Measurements reported in ChEMBL document CHEMBL4602702, “Red-Emitting Dibenzodiazepinone Derivatives as Fluorescent Dualsteric Probes for the Muscarinic Acetylcholine M2 Receptor” (J Med Chem, 2020).
Active and inactive are the calls of the source. The calls are words filed in the database; no cut-off is given here.

Assays:
[1] = biological target: T1, Muscarinic acetylcholine receptor M2 (Homo sapiens) (UniProt P08172); experiment: Competitive binding affinity to human muscarinic M2 receptor expressed in CHO-K9 cells assessed as rightward shift of saturation isotherm resulting in Schild regression in presence of increasing concentration of W84 by Schild-like analysis; type: cell-based
T1 sequence (whole entry): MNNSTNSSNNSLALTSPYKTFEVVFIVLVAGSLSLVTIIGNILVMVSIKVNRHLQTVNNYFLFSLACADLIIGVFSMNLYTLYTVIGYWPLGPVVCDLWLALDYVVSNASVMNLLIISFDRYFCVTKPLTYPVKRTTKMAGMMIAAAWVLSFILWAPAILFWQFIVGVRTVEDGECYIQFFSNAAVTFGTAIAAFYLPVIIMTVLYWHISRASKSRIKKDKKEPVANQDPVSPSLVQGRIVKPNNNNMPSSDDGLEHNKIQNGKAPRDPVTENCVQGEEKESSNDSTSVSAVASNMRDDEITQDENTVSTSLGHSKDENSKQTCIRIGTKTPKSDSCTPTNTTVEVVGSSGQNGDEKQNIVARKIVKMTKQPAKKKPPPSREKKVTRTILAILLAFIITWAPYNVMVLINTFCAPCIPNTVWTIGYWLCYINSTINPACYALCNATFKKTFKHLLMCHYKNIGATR
How it was run: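 High-content imaging saturation binding of fluorescent ligand at intact CHO-hM2R cells in the presence of increasing concentrations of the allosteric modulator W84. Rightward shifts (ΔpKd) plotted as log(r−1) vs log[modulator], with r = 10^ΔpKd. Three independent experiments in triplicate.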

[2] = biological target: T2, Muscarinic acetylcholine receptor M2 (Homo sapiens, UniProt P08172); experiment: (§1) Antagonist activity at human muscarinic M2 receptor expressed in HEK293 cells co-expressing HA-Galphaq/i5 assessed as inhibition of carbachol-induced IP1 accumulation at 37 degree C pre-incubated for 30 mins followed by carbachol addition and measured after 60 mins by HTRF assay; type: functional, cell-based
T2 sequence (P08172 whole entry): T1 sequence (whole entry)

[3] = biological target: T2, Muscarinic acetylcholine receptor M2; experiment: as §1, with “22” for “37”, “180” for “30”, “further incubated at 37 degree C for 90” for “measured after 60”; type: functional, cell-based
How it was run: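 HEK-hM2-Gαqi5-HA cells (transient transfection) preincubated with antagonist at 22 °C for 180 min, then carbachol 0.3 μM (≈EC80) added and incubation continued at 37 °C for 90 min. Readout is inhibition of IP1 accumulation as pIC50, mean ± SEM of n independent experiments, each in duplicate.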

[4] = biological target: Muscarinic acetylcholine receptor M3 (Homo sapiens, UniProt P20309); experiment: Displacement of [3H]-NMS from human muscarinic M3 receptor stably expressed in CHO-K9 cells by radioligand competitive binding assay; type: cell-based
Sequence of Muscarinic acetylcholine receptor M3 (P20309 whole entry): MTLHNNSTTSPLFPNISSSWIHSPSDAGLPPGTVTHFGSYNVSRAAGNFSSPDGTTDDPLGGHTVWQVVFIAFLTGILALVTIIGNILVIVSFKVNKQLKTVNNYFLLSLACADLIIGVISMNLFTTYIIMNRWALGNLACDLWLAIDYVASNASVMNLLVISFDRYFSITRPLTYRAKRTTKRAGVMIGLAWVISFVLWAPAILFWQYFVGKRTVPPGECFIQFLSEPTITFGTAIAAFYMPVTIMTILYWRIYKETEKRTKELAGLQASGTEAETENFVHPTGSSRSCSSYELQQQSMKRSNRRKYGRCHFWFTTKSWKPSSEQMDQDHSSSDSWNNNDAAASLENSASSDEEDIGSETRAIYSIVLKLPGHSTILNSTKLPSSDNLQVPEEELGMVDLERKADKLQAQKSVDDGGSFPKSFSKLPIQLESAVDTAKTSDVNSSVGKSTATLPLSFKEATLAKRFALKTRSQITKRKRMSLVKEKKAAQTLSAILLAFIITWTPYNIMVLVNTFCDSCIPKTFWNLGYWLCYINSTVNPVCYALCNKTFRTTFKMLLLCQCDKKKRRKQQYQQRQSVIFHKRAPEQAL
How it was run: (§2)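 Equilibrium competition binding at live CHO-hMxR cells with [3H]NMS at M1 0.2, M2 0.2, M3 0.2, M4 0.1, M5 0.3 nM. […] Four-parameter logistic fit converted to pKi; at least three experiments in triplicate (some two).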

[5] = biological target: T2, Muscarinic acetylcholine receptor M2; experiment: Binding affinity to human muscarinic M2 receptor expressed in […] cells incubated in dark at 22 degree C for 2 hrs by FACSCalibur flow cytometric saturation binding study; type: cell-based
[6] = biological target: T3, Muscarinic acetylcholine receptor M4 (Homo sapiens, UniProt P08173); experiment: Displacement of [3H]-NMS from human muscarinic M4 receptor stably expressed in CHO-K9 cells by radioligand competitive binding assay; type: cell-based; how it was run: as §2
T3 sequence (P08173 whole entry): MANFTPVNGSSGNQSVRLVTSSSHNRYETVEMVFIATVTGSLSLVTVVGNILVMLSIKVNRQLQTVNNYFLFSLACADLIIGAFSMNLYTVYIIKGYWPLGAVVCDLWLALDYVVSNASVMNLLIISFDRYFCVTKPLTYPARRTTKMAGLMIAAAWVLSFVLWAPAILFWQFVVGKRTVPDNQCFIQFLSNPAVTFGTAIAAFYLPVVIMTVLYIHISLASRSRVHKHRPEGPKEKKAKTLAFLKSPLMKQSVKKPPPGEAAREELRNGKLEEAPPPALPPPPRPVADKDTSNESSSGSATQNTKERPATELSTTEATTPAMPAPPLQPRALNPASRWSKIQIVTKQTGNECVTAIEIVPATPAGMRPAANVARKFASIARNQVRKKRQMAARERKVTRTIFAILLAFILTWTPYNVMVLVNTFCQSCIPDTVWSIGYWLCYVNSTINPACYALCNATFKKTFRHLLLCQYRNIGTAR

[7] = biological target: T1, Muscarinic acetylcholine receptor M2 (Homo sapiens); experiment: Agonist activity at human muscarinic M2 receptor expressed in HEK293 cells co-expressing HA-Galphaq/i5 assessed as induction of Galphaq/i5-mediated IP1 accumulation by HTRF assay; type: functional, cell-based
How it was run: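 HEK-293 cells transiently co-transfected with hM2R and hybrid Gαqi5-HA, run in agonist mode at 37 °C; IP1 accumulation measured. Carbachol control from 14 independent experiments in duplicate; test ligands from three or four independent experiments in duplicate.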

[8] = biological target: T1, Muscarinic acetylcholine receptor M2 (Homo sapiens); experiment: Binding affinity to human muscarinic M2 receptor expressed in […] cells assessed as unspecific binding at Kd incubated in dark at 22 degree C for 2 hrs in presence of atropine by FACSCalibur flow cytometric saturation binding study relative to control; type: cell-based
[9] = biological target: T1, Muscarinic acetylcholine receptor M2 (Homo sapiens); experiment: Binding affinity to human muscarinic M2 receptor expressed in CHO-K9 cells assessed as association rate constant at 22 +/- 1 degree C incubated under shaking condition in dark for 1 to 300 mins by flow cytometric saturation binding study; type: cell-based
[10] = biological target: T1, Muscarinic acetylcholine receptor M2 (Homo sapiens); experiment: Binding affinity to human muscarinic M2 receptor expressed in CHO-K9 cells assessed as increase in intracellular fluorescence intensity at 30 nM incubated for 45 mins by confocal microscopy
[11] = biological target: T2, Muscarinic acetylcholine receptor M2; experiment: Displacement of [3H]-NMS from human muscarinic M2 receptor stably expressed in CHO-K9 cells by radioligand competitive binding assay; type: cell-based; how it was run: as §2
[12] = Chemical stability of compound in PBS buffer assessed as retention time at pH 7.4 and 22 degree C measured up to 48 hrs by RP-HPLC analysis; type: physicochemical; conditions: pH 7.4, 48 h
How it was run: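 Fluorescent ligand stability checked in PBS pH 7.4 over 48 h by RP-HPLC on a C18 column with an aqueous TFA/acetonitrile gradient, oven at 25 °C, detection at 220 nm.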

[13] = biological target: T1, Muscarinic acetylcholine receptor M2 (Homo sapiens); experiment: Binding affinity to human muscarinic M2 receptor expressed in CHO-K9 cells assessed as observed association rate constant at 22 +/- 1 degree C incubated under shaking condition in dark for 1 to 300 mins by flow cytometric saturation binding study; type: cell-based
[14] = biological target: T3, Muscarinic acetylcholine receptor M4; experiment: as §1, with “M4” for “M2”, “22” for “37”, “180” for “30”, “further incubated at 37 degree C for 90” for “measured after 60”; type: functional, cell-based

| Activity [1] | IC50 [2] [nM] | IC50 [3] [nM] | Ki [4] [nM] | Kd ([5]; read-out: Kd) [nM] | Kd ([5]; read-out: pKd (converted)) [nM] | Ki [6] [nM] | Activity [7] | Activity [8] [%] | K [9] [M⁻¹ s⁻¹] | Activity [10] | Ki [11] [nM] | Retention_time [12] [min] | K [13] [min⁻¹] | IC50 [14] [nM] | SMILES |
| --- | --- | --- | --- | --- | --- | --- | --- | --- | --- | --- | --- | --- | --- | --- | --- |
| Active | 24 | 17.4 | 75.9 | 3.2 | 3.09 | 2.88 | inactive | < 5 | 81700 | Active | 0.631 | 10.4 | 0.024 | 37.2 | CC1(C)C(/C=C/C=C/C=C2/N(CCCCCC(=O)NCc3cc(C(=O)NCCNC(=O)CCc4cn(CCCCC5CCN(CC(=O)N6c7ccccc7NC(=O)c7ccccc76)CC5)cn4)cc(C(=O)NCCNC(=O)CCc4cn(CCCCC5CCN(CC(=O)N6c7ccccc7NC(=O)c7ccccc76)CC5)cn4)c3)c3ccc(S(=O)(=O)O)cc3C2(C)C)=[N+](CCCCS(=O)(=O)[O-])c2ccccc21.O=C(O)C(F)(F)F.O=C(O)C(F)(F)F.O=C(O)C(F)(F)F |
| Active | 224 | 38.9 | 81.3 | 0.8 | 0.891 | 2.14 | inactive | 10 | 158000 | Active | 0.525 | 18.2 | 0.014 | 102 | CC1(C)C(/C=C/C=C/C=C2/N(CCCCCC(=O)NCCN3CCN(CCCCC4CCN(CC(=O)N5c6ccccc6NC(=O)c6ccccc65)CC4)CC3)c3ccc(S(=O)(=O)O)cc3C2(C)C)=[N+](CCCCS(=O)(=O)[O-])c2ccccc21.O=C(O)C(F)(F)F.O=C(O)C(F)(F)F |
| Active | 355 | 57.5 | 155 | 4.1 | 4.47 | 4.47 | inactive | 10 | 61700 | Active | 0.794 | 10.3 | 0.026 | 138 | CC1(C)C(/C=C/C=C/C=C2/N(CCCCCC(=O)NCCNC(=O)CCc3cn(CCCCC4CCN(CC(=O)N5c6ccccc6NC(=O)c6ccccc65)CC4)cn3)c3ccc(S(=O)(=O)O)cc3C2(C)C)=[N+](CCCCS(=O)(=O)[O-])c2ccccc21.O=C(O)C(F)(F)F |
